The source of these data is the array DNA melting data of Ke et al. (doi:10.1101/2024.01.08.574731).

Series [1] is described as follows: folding enthalpy; higher = less favourable; fluorescence melt of hairpins on a sequencing array, two-state fit. To be noted: sodium 0.088 M. The method, boiled down: (§1)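 Melting temperature and folding enthalpy were obtained by bootstrapped two-state fitting. Fits used Cy3 fluorescence of library hairpins with annealed Cy3 and quencher oligos on a sequenced MiSeq flow cell, imaged in 50 mM Na-HEPES pH 8.0, 25 mM NaCl in 2.5 °C steps up to 60 °C and normalised to pre-quench Cy3 and control constructs. Four replicates were combined by inverse-variance weighting, and fitted temperatures were raised by 9.35 °C to match UV melts.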

Series [2] in a line: melting temperature; fluorescence melt of hairpins on a sequencing array, two-state fit, raised by 9.35 °C to match UV melts. The note with it: sodium 0.088 M. In short, it runs like this: as §1

For the sequence GCGGCTTTCCGC ((((....)))), the folding enthalpy in series [1] was -25 kcal/mol. Moreover, in series [2], the Tm stood at 56.6 °C.

Take GCGGGACGCCGC ((((....)))): the folding enthalpy in series [1] was -13.9 kcal/mol. For the same sequence, the Tm in series [2] is 66.2 °C.

GCGGGACTCCGC ((((....)))): the folding enthalpy in series [1] was -27.3 kcal/mol. Moreover, the Tm in series [2] is 67.7 °C.

On to GCGGGAGGAAACTCCCAC (.(((((....))))).), for which the folding enthalpy in series [1] is -13.7 kcal/mol. Further, the Tm in series [2] amounted to 48.7 °C.

Take GCGGGAGGAAACTCTCGC (((.(((....))).))): the folding enthalpy in series [1] was -37.2 kcal/mol. Besides, the Tm in series [2] is 57.5 °C.

GCGGGAGGCCGC ((((....)))): the folding enthalpy in series [1] is -18.4 kcal/mol. Further, the Tm in series [2] is 57.8 °C.

On to GCGGGATCCCGC ((((....)))), for which the folding enthalpy in series [1] was -41.9 kcal/mol. In addition, in series [2], the Tm was 59.3 °C.

Consider GCGGGCAGCCGC ((((....)))), for which, in series [1], the folding enthalpy was -16.4 kcal/mol. For the same sequence, the Tm in series [2] came to 63.5 °C.

In the case of GCGGGCATCCGC ((((....)))), the folding enthalpy in series [1] is -24.5 kcal/mol. Also, the Tm in series [2] was 67 °C.

Consider GCGGGCGAAAGCCTCGC ((((((....))).))), for which, in series [1], the folding enthalpy is -21.9 kcal/mol. Further, the Tm in series [2] stood at 66.3 °C.

With GCGGGCGGAAACACCCGC (((((.(....).))))), the folding enthalpy in series [1] is -44.2 kcal/mol. For the same sequence, the Tm in series [2] was 60.5 °C.

In the case of GCGGGCGGAAACGCCCAC (.(((((....))))).), the folding enthalpy in series [1] was -8.92 kcal/mol. Further, in series [2], the Tm came to 57.2 °C.

Turning to GCGGGCTTCCGC ((((....)))), the folding enthalpy in series [1] is -21.2 kcal/mol. In addition, the Tm in series [2] was 61 °C.

Regarding GCGGGGACCCGC ((((....)))), the folding enthalpy in series [1] is -26.3 kcal/mol. Moreover, the Tm in series [2] came to 68.3 °C.

In the case of GCGGGGCGAAAGCCTAGC ((..(((....)))..)), the folding enthalpy in series [1] is -19.2 kcal/mol. Moreover, in series [2], the Tm was found to be 64.2 °C.

Regarding GCGGGGCGAAAGCGGCGC (((..((....))..))), the folding enthalpy in series [1] is -34.7 kcal/mol. Also, the Tm in series [2] worked out at 66.8 °C.

For GCGGGGCGAAAGCTCAGC ((.(.((....)).).)), the folding enthalpy in series [1] is -23.7 kcal/mol. Besides, the Tm in series [2] was determined as 60.1 °C.

Take GCGGGGCGAAAGCTCGGC ((.(.((....)).).)): the folding enthalpy in series [1] is -16.4 kcal/mol. Moreover, the Tm in series [2] stood at 56.3 °C.

Regarding GCGGGGCGAAAGCTGCGC (((..((....))..))), in series [1], the folding enthalpy is -27.2 kcal/mol. Further, in series [2], the Tm turned out to be 65.6 °C.

On to GCGGGGTCGAAAGACCGC (((..(((....)))))), for which the folding enthalpy in series [1] is -12.8 kcal/mol. The Tm in series [2] came to 57.7 °C.

Take GCGGGTGCCCGC ((((....)))): in series [1], the folding enthalpy is -30.3 kcal/mol. For the same sequence, in series [2], the Tm turned out to be 57.4 °C.

On to GCGGGTGGAAACGCTCGC (((.(.(....).).))), for which, in series [1], the folding enthalpy was -24.6 kcal/mol. The Tm in series [2] came to 52.1 °C.

Consider GCGGGTGTCCGC ((((....)))), for which the folding enthalpy in series [1] was -22.8 kcal/mol. In addition, the Tm in series [2] worked out at 58.2 °C.

On to GCGGGTTCGAAAGAACGC (((..(((....)))))), for which the folding enthalpy in series [1] is -12.3 kcal/mol. The Tm in series [2] is 45.5 °C.

In the case of GCGGTAACCGC ((((...)))), the folding enthalpy in series [1] is -27.8 kcal/mol. In addition, the Tm in series [2] stood at 57.5 °C.

Consider GCGGTAAGCCGC ((((....)))), for which the folding enthalpy in series [1] is -23.3 kcal/mol. The Tm in series [2] came out at 57.7 °C.

GCGGTACGAAAGTATCGC (((.(((....))).))): in series [1], the folding enthalpy is -56.1 kcal/mol. For the same sequence, in series [2], the Tm was 64.7 °C.

On to GCGGTCACCGC ((((...)))), for which the folding enthalpy in series [1] is -23.8 kcal/mol. Also, the Tm in series [2] was 63 °C.

For GCGGTCGAAAGACCACGC ((((((....)))..))), in series [1], the folding enthalpy was -17 kcal/mol. In addition, in series [2], the Tm was 57 °C.

For the sequence GCGGTCGAAAGACCTCGC ((((((....)))..))), the folding enthalpy in series [1] was -14.8 kcal/mol. In series [2], the Tm was determined as 50.2 °C.

On to GCGGTCGGAAACGACTGC ((.((((....)))).)), for which the folding enthalpy in series [1] is -41.5 kcal/mol. For the same sequence, the Tm in series [2] was 64.2 °C.

For GCGGTCGGAAACGGTCGC (((..((....))..))), the folding enthalpy in series [1] is -25.1 kcal/mol. Further, the Tm in series [2] came out at 52.2 °C.

Take GCGGTGATCCGC ((((....)))): in series [1], the folding enthalpy is -28.1 kcal/mol. Also, the Tm in series [2] turned out to be 54.8 °C.

As to GCGGTGCGAAAGCATGGC ((..(((....)))..)), the folding enthalpy in series [1] is -21.8 kcal/mol. In series [2], the Tm stood at 56.1 °C.

For the sequence GCGGTGCGAAAGCATTGC ((..(((....)))..)), the folding enthalpy in series [1] was -22.4 kcal/mol. For the same sequence, in series [2], the Tm came out at 59.2 °C.

For the sequence GCGGTGGGAAACTACCGC (((((.(....).))))), the folding enthalpy in series [1] is -37.5 kcal/mol. The Tm in series [2] turned out to be 60.5 °C.

For the sequence GCGGTTAACCGC ((((....)))), the folding enthalpy in series [1] is -28.7 kcal/mol. Also, the Tm in series [2] was determined as 66.7 °C.

GCGGTTACCCGC ((((....)))): the folding enthalpy in series [1] is -28.4 kcal/mol. Moreover, the Tm in series [2] stood at 56.7 °C.

On to GCGGTTGGAAACAATCGC (((.(((....))).))), for which, in series [1], the folding enthalpy was -40.8 kcal/mol. Further, the Tm in series [2] is 56.1 °C.

As to GCGGTTGGCCGC ((((....)))), the folding enthalpy in series [1] was -25.3 kcal/mol. In series [2], the Tm turned out to be 64.8 °C.

As to GCGGTTTCCCGC ((((....)))), the folding enthalpy in series [1] is -25 kcal/mol. For the same sequence, the Tm in series [2] amounted to 56.2 °C.

In the case of GCGTAAAGACGC ((((....)))), the folding enthalpy in series [1] was -17.8 kcal/mol. Moreover, the Tm in series [2] is 46.9 °C.

Take GCGTAACACGC ((((...)))): the folding enthalpy in series [1] was -20.9 kcal/mol. The Tm in series [2] is 55.7 °C.

On to GCGTAACCACGC ((((....)))), for which the folding enthalpy in series [1] was -23.3 kcal/mol. In addition, the Tm in series [2] amounted to 54.8 °C.

For the sequence GCGTAACTACGC ((((....)))), in series [1], the folding enthalpy was -25.4 kcal/mol. For the same sequence, the Tm in series [2] was 57.1 °C.

For the sequence GCGTAAGACGC ((((...)))), the folding enthalpy in series [1] was -21.3 kcal/mol. In series [2], the Tm came to 53 °C.

Regarding GCGTAAGGAAACTTATGC ((.((((....)))).)), in series [1], the folding enthalpy was -31.2 kcal/mol. Further, the Tm in series [2] was 45.6 °C.

Take GCGTAAGGAAACTTGTGC ((..(((....)))..)): the folding enthalpy in series [1] was -10.8 kcal/mol. Also, the Tm in series [2] was determined as 29.7 °C.

On to GCGTAATAACGC ((((....)))), for which the folding enthalpy in series [1] was -21.1 kcal/mol. The Tm in series [2] worked out at 51.6 °C.

Regarding GCGTAATACGC ((((...)))), the folding enthalpy in series [1] was -18.7 kcal/mol. The Tm in series [2] was 51.9 °C.

In the case of GCGTAATGACGC ((((....)))), the folding enthalpy in series [1] was -23.2 kcal/mol. Moreover, the Tm in series [2] is 51.5 °C.

Regarding GCGTACCGAAAGGTTCGC (((.(((....))).))), the folding enthalpy in series [1] was -50.5 kcal/mol. Further, the Tm in series [2] amounted to 63 °C.

Take GCGTACCTACGC ((((....)))): the folding enthalpy in series [1] was -29.7 kcal/mol. The Tm in series [2] is 52.8 °C.

Take GCGTACGAAAGTAACGC ((((((....))).))): the folding enthalpy in series [1] is -40.2 kcal/mol. The Tm in series [2] worked out at 59.4 °C.

On to GCGTACGAAAGTACACGC ((((((....)))..))), for which the folding enthalpy in series [1] was -19.1 kcal/mol. Also, the Tm in series [2] is 52.6 °C.

On to GCGTACGAAAGTATCGC ((((((....))).))), for which, in series [1], the folding enthalpy was -39.6 kcal/mol. In series [2], the Tm amounted to 53.4 °C.

Turning to GCGTACGGAAACGCACAC (.((.((....)).)).), the folding enthalpy in series [1] is -12.6 kcal/mol. Also, in series [2], the Tm is 38.1 °C.

As for GCGTACTTACGC ((((....)))), the folding enthalpy in series [1] was -26.1 kcal/mol. Further, in series [2], the Tm was 54.7 °C.
